Where two headings read alike, the source gives them in different places. Marks after values point to notes of the source that are not given here. Numbered stars: 1 amine (or outer) side, 2 acyl side, 3 side chain; on linkers, the order of the positions; unused ones are H or OH. Square brackets hold non-standard residues; d marks the D form. Peptide text beside a SMILES is read from it. * marks the point of attachment. dProψ(CH2NH)PheNH2 = NC(=O)[C@H](Cc1ccccc1)NC[C@H]1CCCN1*; X1 = O=C(C[C@@H](N[*:1])c1ccc(Cl)cc1)[*:2]; Hydrocinnamoyl = O=C(CCc1ccccc1)*; NHPhenethyl = c1ccc(CCN*)cc1; Nle = CCCC[C@H](N)C(=O)O; PhAc = O=C(Cc1ccccc1)*
Tests used:
NCI-H1299-BRS-3 cells = assay: Clonogenic assay; assay type: cell-based, human; details: for Colony number: addition 10 nM, mean ± S.D., no addition 40 ± 6; for Effect on NCI-H1299-BRS-3 cellular proliferation: unpublished
[1] = tested on: ERK tyrosine phosphorylation; assay: ERK tyrosine phosphorylation; assay type: cell-based, human; details: concentration not given
[2] = tested on: EGFR tyrosine phosphorylation; assay: EGFR tyrosine phosphorylation; assay type: cell-based, human
BB2R = details: cited from earlier work
BRS-3 [3] = molecular target: T1, BRS-3 (Homo sapiens, UniProt P32247); details: cited from earlier work
T1 sequence (P32247 1-399): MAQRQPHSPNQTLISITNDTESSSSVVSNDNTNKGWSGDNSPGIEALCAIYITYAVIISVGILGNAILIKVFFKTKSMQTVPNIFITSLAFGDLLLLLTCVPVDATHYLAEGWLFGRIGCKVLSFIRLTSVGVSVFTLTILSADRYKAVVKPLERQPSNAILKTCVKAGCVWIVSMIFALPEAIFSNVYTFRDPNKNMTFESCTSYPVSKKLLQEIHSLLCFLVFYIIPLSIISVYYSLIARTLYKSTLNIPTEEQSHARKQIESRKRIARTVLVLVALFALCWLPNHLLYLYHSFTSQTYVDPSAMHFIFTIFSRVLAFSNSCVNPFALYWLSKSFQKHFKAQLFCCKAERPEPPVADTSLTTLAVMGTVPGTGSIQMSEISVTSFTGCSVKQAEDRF

BB1R = details: read-out: IC50, binding to BB1R; transfected Balb 3T3 cells; cited from earlier work
BRS-3 [4] = molecular target: T1, BRS-3; assay: Inhibition of specific 125I-BA1 binding to NCI-H1299-BRS-3 cells
Balb/3T3-BRS-3 cells = assay: MTT proliferation assay; assay type: cell-based
Balb/3T3 cells = assay: MTT proliferation assay, control cells; assay type: cell-based; details: 30 μg/ml, 16 hours, mean ± S.E.
Outline: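 Parental Balb/3T3 cells lacking BRS-3 were maintained in DMEM with 10% FBS. They were seeded at 10⁴/well in serum-free SIT medium (RPMI-1640 with selenite, insulin and transferrin) and exposed for 16 h to test compound at 10 nM or 30 μg/ml. MTT was then added for 3 h, formazan was dissolved in DMSO, and OD was read at 570 nm. Growth is given as % of control, mean ± S.E.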

[5] = concentration not given, data not shown / unpublished
[6] = read-out: IC50, binding to BRS-3, transfected Balb 3T3 cells
[7] = read-out: IC50, binding to BB2R, transfected Balb 3T3 cells

With `CSCC[C@H](NC(=O)[C@H](CC(C)C)NC(=O)[C@H](Cc1c[nH]cn1)NC(=O)CNC(=O)[C@@H](NC(=O)[C@H](C)NC(=O)[C@H](Cc1c[nH]c2ccccc12)NC(=O)[C@H](Cc1c[nH]cn1)NC(=O)[C@H](CC(N)=O)NC(=O)CNC(=O)[C@H](CCCNC(=N)N)NC(=O)[C@@H]1CCCN1C(=O)[C@H](Cc1ccc(O)cc1)NC(=O)[C@H](CCSC)NC(=O)[C@H](CCCCN)NC(=O)[C@@H](NC(=O)[C@H](CC(C)C)NC(=O)[C@@H](NC(=O)[C@@H](NC(=O)CNC(=O)CNC(=O)CNC(=O)[C@H](C)NC(=O)[C@@H]1CCCN1C(=O)[C@H](CC(C)C)NC(=O)[C@@H]1CCCN1C(=O)[C@@H](N)C(C)C)[C@@H](C)O)C(C)C)[C@@H](C)O)C(C)C)C(N)=O` [GRP, gastrin releasing peptide] the Colony number (NCI-H1299-BRS-3 cells) was 41 ± 5^aa.

With `COc1cc2ncnc(Nc3cccc(Cl)c3)c2cc1OC` [AG1478] the “Inhibition of BA1-induced ERK tyrosine phosphorylation” value [1] was “blocked” and the “Inhibition of the increase in EGFR tyrosine phosphorylation caused by BA1” value (from here on “Inhibition of the increase”) [2, 5] was “blocked”.

With `CC(C)(C)n1nc(-c2ccc(Cl)cc2)c2c(N)ncnc21` [PP2] the “Inhibition of the increase” value ([2]; 10 μM, 100 nM BA1) was “inhibited”.

In the case of `c1ccc2c(c1)[I+]c1ccccc1-2` [DPI, diphenylene iodonium], the “Inhibition of the increase” value ([2]; 15 μM, 100 nM BA1) is reported as “inhibited”.

With `O=S(=O)(O)c1cc(O)c(O)c(S(=O)(=O)O)c1` [Tiron] the “Inhibition of the increase” value ([2]; 5 mM, 100 nM BA1) was “reversed”.

For “Ac-Phe-Trp-Ala-His(γBzl)-Nip-Gly-Arg-NH2”, the IC50 (BB2R; read-out: IC50, BB2R, ref 2, 28) is listed as greater than 10000 nM and the IC50 (BB2R; read-out: IC50, BB2R, ref 26, 27) is listed as 2800 nM.

In the case of `C[C@@](Cc1c[nH]c2ccccc12)(NC(=O)Nc1ccc([N+](=O)[O-])cc1)C(=O)NCC1(c2ccccn2)CCCCC1` [PD168368], the IC50 (BRS-3 [3]; [6]) is given as greater than 10000 nM, the IC50 (BB2R; [7]) is given as 213 nM and the “Effect on NCI-H1299-BRS-3 cellular proliferation” value (NCI-H1299-BRS-3 cells) is given as “little effect”. For the same molecule, the IC50 (BB1R) was 0.5 nM, the “Inhibition of BA1-induced ERK tyrosine phosphorylation” value [1] was “not inhibited” and the IC50 (BRS-3 [4]; read-out: IC50, inhibition of specific 125I-BA1 binding, NCI-H1299-BRS-3 cells, 37°C, mean ± S.E. of 4 determinations) was greater than 2000 nM.

With `COc1cccc(-c2cc(=O)c3ccccc3o2)c1N` [PD98059] the “Inhibition of BA1-induced ERK tyrosine phosphorylation” value [1] was “reversed”, the Effect on growth (Balb/3T3-BRS-3 cells; 10 μM, all cells tested, preliminary unpublished data) was “little effect” and the “Inhibition of the increase” value [2, 5] was “no effect”.

For `COc1cc2ncnc(Nc3ccc(F)c(Cl)c3)c2cc1OCCCN1CCOCC1` [Gefitinib, gefitinib], the “Effect on colony number” value (NCI-H1299-BRS-3 cells; gefitinib dose-response, exogenous BA1 not added, Fig. 1B) was “reduced colony number in a dose-dependent manner”, the IC50 (BRS-3 [4]) was greater than 2000 nM and the “% Growth Balb/3T3” value (Balb/3T3 cells) was 31 ± 4 %. The “% Growth Balb/3T3-BRS-3” value (Balb/3T3-BRS-3 cells; 30 μg/ml, 16 hours, MTT, mean ± S.E.) was 41 ± 6 %.

In the case of `C[C@H](NC(=O)Cc1ccccc1)C(=O)N[C@H](Cc1c[nH]c2ccccc12)C(=O)NCCc1ccccc1` [16a] (PhAc-Ala-[dW]-NHPhenethyl), the IC50 (BRS-3 [3]; read-out: IC50, binding to human BRS-3) is listed as 3160 nM.

With `CNC(=O)[C@H](Cc1c[nH]c2ccccc12)NC(=O)[C@@H](CC(=O)NO)CC(C)C` [GM6001] the “Inhibition of the increase” value ([2]; 10 μM, 100 nM BA1) was “inhibited”.

With `CSCC[C@H](NC(=O)[C@H](Cc1ccccc1)NC(=O)[C@H](Cc1c[nH]cn1)NC(=O)CNC(=O)[C@@H](NC(=O)[C@H](C)NC(=O)[C@H](Cc1c[nH]c2ccccc12)NC(=O)[C@H](CC(C)C)NC(=O)[C@H](CC(N)=O)NC(=O)CN)[C@@H](C)O)C(N)=O` [NMB, neuromedin B] the Colony number (NCI-H1299-BRS-3 cells) was 46 ± 5^a and the IC50 (BRS-3 [4]) was greater than 2000 nM.

For `CC(=O)N[C@@H](CS)C(=O)O` [N-acetylcysteine], the “Inhibition of the increase” value ([2]; 5 mM, 100 nM BA1) was “reversed”.

For `CCCC[C@H](NC(=O)[C@H](Cc1ccccc1)NC(=O)[C@H](Cc1c[nH]cn1)NC(=O)C[C@@H](NC(=O)[C@@H](NC(=O)[C@H](C)NC(=O)[C@H](Cc1c[nH]c2ccccc12)NC(=O)[C@H](CCC(N)=O)NC(=O)[C@H](N)Cc1ccc(O)cc1)C(C)C)c1ccc(Cl)cc1)C(N)=O` [BA3, (DTyr^6, R-Apa^11,4-Cl,Phe^13, Nle^14)bombesin^6-14] (H-[dY]QWAV[X1]HF[Nle]-NH2; N-terminus and C-terminus assumed), the “Selectivity for hBRS-3 over hNMBR or hGRPR” value (BRS-3 [3]) is listed as “over 60 fold” and the “EGFR tyrosine phosphorylation (transactivation)” value ([2]; 100 nM, NCI-H1299-BRS-3 cells) is listed as “increased”.

In the case of `CC(C)[C@H](NC(=O)[C@H](C)NC(=O)[C@H](Cc1c[nH]c2ccccc12)NC(=O)[C@H](Cc1c[nH]cn1)NC(=O)CCc1ccccc1)C(=O)N[C@H](C)C(=O)N[C@@H](Cc1c[nH]cn1)C(=O)N1CCC[C@@H]1CN[C@@H](Cc1ccccc1)C(N)=O` [BW2258U89] (Hydrocinnamoyl-HWAV[dA]H-{dProψ(CH2NH)PheNH2}; N-terminus and C-terminus assumed), the IC50 (BRS-3 [3]; [6]) is given as 6820 nM, the IC50 (BB2R; [7]) is given as 0.2 nM and the “Effect on NCI-H1299-BRS-3 cellular proliferation” value (NCI-H1299-BRS-3 cells) is given as “little effect”. The IC50 (BB1R) was 4900 nM and the “Inhibition of BA1-induced ERK tyrosine phosphorylation” value [1] was “not inhibited”.

— publication PMC3152616 (Peptides, 2011)
